Measured values taken from ChEMBL document CHEMBL4680257, “Discovery of novel NF-кB inhibitor based on scaffold hopping: 1,4,5,6,7,8-hexahydropyrido[4,3-d]pyrimidine” (Eur J Med Chem, 2020).

Tests used:
RAW264.7 [1] = experiment: Antiinflammatory activity against mouse RAW264.7 cells assessed as LPS-induced TNF-alpha at 5 uM pretreated for 2 hrs followed by LPS stimulation and measured after 22 hrs by ELISA (reference value: 0 %); assay type: functional; conditions: time 24 hrs
RAW264.7 [2] = experiment: Cytotoxicity against mouse RAW264.7 cells assessed as reduction in cell viability at 5 uM incubated for 24 hrs by MTT assay; assay type: cell-based; conditions: raw264.7, 24 h
HepG2 = experiment: Cytotoxicity against human HepG2 cells assessed as reduction in cell viability incubated for 24 hrs by MTT assay; assay type: functional, cell-based; conditions: HepG2, 24 h
Outline: (§1)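 Cells kept at 37 °C in 5% CO₂. HepG2 grown in DMEM with 10% serum; HHL-5, LO2 and SMMC-7721 in 1640 medium with 10% serum. Seeded, grown 24 h, then exposed 24 h to 10, 5, 2.5, 1.25, 0.625 and 0.3125 µg/mL. MTT (5 mg/mL) added for 4 h at 37 °C; formazan dissolved in DMSO, OD read at 570 nm. IC50 averaged from three replicates.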

[3] = Cytotoxicity against human HHL-5 cells assessed as reduction in cell viability incubated for 24 hrs by MTT assay; assay type: cell-based; conditions: HHL-5, 24 h; outline: as §1
L02 = experiment: Cytotoxicity against human L02 cells assessed as reduction in cell viability incubated for 24 hrs by MTT assay; assay type: cell-based; conditions: L02, 24 h; outline: as §1
SMMC-7721 = experiment: Cytotoxicity against human SMMC-7721 cells assessed as reduction in cell viability incubated for 24 hrs by MTT assay; assay type: functional, cell-based; conditions: SMMC-7721, 24 h; outline: as §1
RAW264.7 [4] = experiment: Antiinflammatory activity against mouse RAW264.7 cells assessed as LPS-induced IL-6 at 5 uM pretreated for 2 hrs followed by LPS stimulation and measured after 22 hrs by ELISA relative to control (reference value: 0 %); assay type: functional; conditions: time 24 hrs

| Compound | inhibition at 5 µM (RAW264.7 [1]) [%] | Activity (RAW264.7 [2]) | IC50 (HepG2) [µM] | IC50 [3] [µM] | IC50 (L02) [µM] | IC50 (SMMC-7721) [µM] | inhibition at 5 µM (RAW264.7 [4]) [%] |
| --- | --- | --- | --- | --- | --- | --- | --- |
| Cl.NC1=NC(c2ccc(F)cc2)C2=C(N1)/C(=C/c1ccc(F)cc1)CN(S(=O)(=O)c1ccc(Cl)cc1)C2 (centres undefined) | 48.4 | Non-Toxic | 7.6 | 27.1 | 16.7 | 12 | 54.8 |
| Cl.NC1=NC(c2ccccc2F)C2=C(N1)/C(=C/c1ccccc1F)CN(S(=O)(=O)c1ccc([N+](=O)[O-])cc1)C2 (centres undefined) | 72.7 | Non-Toxic | 11.9 | 10.7 | 12.4 | 5.7 | 79.6 |
| O=C1/C(=C/c2ccc(F)cc2)CN(S(=O)(=O)c2ccccc2)C/C1=C\c1ccc(F)cc1 | – | Non-Toxic | 18.8 | 7.7 | 18.8 | 9.1 | – |
| O=C1/C(=C/c2ccc(F)cc2)CN(S(=O)(=O)c2ccc(Br)cc2)C/C1=C\c1ccc(F)cc1 | – | Non-Toxic | 8 | 17.1 | 16.4 | 11.5 | – |
| Cl.NC1=NC(c2ccccc2F)C2=C(N1)/C(=C/c1ccccc1F)CN(S(=O)(=O)c1ccc(Br)cc1)C2 (centres undefined) | 74.4 | Non-Toxic | 10.4 | 12.5 | 19.5 | 9.7 | 79.6 |
| O=C1/C(=C/c2ccccc2F)CN(S(=O)(=O)c2ccc([N+](=O)[O-])cc2)C/C1=C\c1ccccc1F | – | Non-Toxic | 16.5 | 6.6 | 15.5 | 6.2 | – |
| Cl.N#Cc1ccc(S(=O)(=O)N2CC3=C(NC(N)=NC3c3ccc(F)cc3)/C(=C/c3ccc(F)cc3)C2)cc1 (centres undefined) | 45.9 | Non-Toxic | 11.7 | 26.7 | 18.6 | 42.7 | 51.1 |
| CC(=O)Nc1ccc(S(=O)(=O)N2C/C(=C\c3ccccc3F)C(=O)/C(=C/c3ccccc3F)C2)cc1 | – | Non-Toxic | 5.2 | 13.6 | – | – | – |
| O=C1/C(=C/c2ccc(F)cc2)CN(S(=O)(=O)c2ccc(Cl)cc2)C/C1=C\c1ccc(F)cc1 | – | Non-Toxic | 4.5 | 17.7 | 15.5 | 7 | – |
| O=C1/C(=C/c2ccc(F)cc2)CN(S(=O)(=O)c2ccc(F)cc2)C/C1=C\c1ccc(F)cc1 | – | Non-Toxic | 8.1 | 11.7 | 14.8 | 14.7 | – |
| CC(=O)Nc1ccc(S(=O)(=O)N2CC3=C(NC(N)=NC3c3ccc(F)cc3)/C(=C/c3ccc(F)cc3)C2)cc1.Cl (centres undefined) | 40.1 | Non-Toxic | 7.4 | 32.2 | 20.3 | 6.2 | 54.2 |
| Cl.NC1=NC(c2ccc(F)cc2)C2=C(N1)/C(=C/c1ccc(F)cc1)CN(S(=O)(=O)c1ccc(Br)cc1)C2 (centres undefined) | 58.1 | Non-Toxic | 5.6 | 18.3 | 18.3 | 12.2 | 64.3 |
| O=C1/C(=C/c2ccc(F)cc2)CN(S(=O)(=O)c2ccc([N+](=O)[O-])cc2)C/C1=C\c1ccc(F)cc1 | – | Non-Toxic | 5.4 | 7.8 | 16.2 | 5 | – |
| Cc1ccc(S(=O)(=O)N2C/C(=C\c3ccc(F)cc3)C(=O)/C(=C/c3ccc(F)cc3)C2)cc1 | – | Non-Toxic | 4.5 | 6 | 14 | 5 | – |
| CC(=O)Nc1ccc(S(=O)(=O)N2C/C(=C\c3ccc(F)cc3)C(=O)/C(=C/c3ccc(F)cc3)C2)cc1 | – | Non-Toxic | 7.4 | 15 | 19.4 | 9.8 | – |
| CC(=O)Nc1ccc(S(=O)(=O)N2CC3=C(NC(N)=NC3c3cccc(F)c3)/C(=C/c3cccc(F)c3)C2)cc1.Cl (centres undefined) | 69.9 | Non-Toxic | 22.9 | 10.7 | 15 | 6.5 | 57.5 |
| O=C1/C(=C/c2ccccc2F)CN(S(=O)(=O)c2ccc(C(F)(F)F)cc2)C/C1=C\c1ccccc1F | – | Non-Toxic | 4.9 | 15.3 | 16.2 | 5.2 | – |
| O=C1/C(=C/c2cccc(F)c2)CN(S(=O)(=O)c2ccccc2)C/C1=C\c1cccc(F)c1 | – | Non-Toxic | 3.4 | 17.1 | 16.2 | 12.9 | – |
| Cl.NC1=NC(c2cccc(F)c2)C2=C(N1)/C(=C/c1cccc(F)c1)CN(S(=O)(=O)c1ccc(Cl)cc1)C2 (centres undefined) | 57.7 | Non-Toxic | 15 | 12 | 15.1 | 5.5 | 75.9 |

| Compound | inhibition at 5 µM (RAW264.7 [1]) [%] | Activity (RAW264.7 [2]) | IC50 (HepG2) [µM] | IC50 [3] [µM] | IC50 (L02) [µM] | IC50 (SMMC-7721) [µM] | inhibition at 5 µM (RAW264.7 [4]) [%] |
| --- | --- | --- | --- | --- | --- | --- | --- |
| N#Cc1ccc(S(=O)(=O)N2C/C(=C\c3cccc(F)c3)C(=O)/C(=C/c3cccc(F)c3)C2)cc1 | – | Non-Toxic | 2.6 | 7.5 | 15.5 | 4.5 | – |
| O=C1/C(=C/c2cccc(F)c2)CN(S(=O)(=O)c2ccc(C(F)(F)F)cc2)C/C1=C\c1cccc(F)c1 | – | Non-Toxic | 2.4 | 13.4 | 18 | 4.2 | – |
| Cl.NC1=NC(c2ccccc2F)C2=C(N1)/C(=C/c1ccccc1F)CN(S(=O)(=O)c1ccccc1)C2 (centres undefined) | 46.9 | Non-Toxic | 9.9 | 9.9 | 11.2 | 8.5 | 40.5 |
| O=C1/C(=C/c2ccccc2F)CN(S(=O)(=O)c2ccc(Cl)cc2)C/C1=C\c1ccccc1F | – | Non-Toxic | 10.9 | 9.6 | 14.1 | 4.5 | – |
| O=C1/C(=C/c2ccc(F)cc2)CN(S(=O)(=O)c2ccc(C(F)(F)F)cc2)C/C1=C\c1ccc(F)cc1 | – | Non-Toxic | 3.2 | 16.1 | 13.5 | 4.4 | – |
| CC(=O)Nc1ccc(S(=O)(=O)N2C/C(=C\c3cccc(F)c3)C(=O)/C(=C/c3cccc(F)c3)C2)cc1 | – | Non-Toxic | 11.1 | 17 | 17.5 | 10.3 | – |
| O=C1/C(=C/c2cccc(F)c2)CN(S(=O)(=O)c2ccc(F)cc2)C/C1=C\c1cccc(F)c1 | – | Non-Toxic | 5 | 15.4 | 21.9 | 13.5 | – |
| COc1cccc2c1C(=O)c1c(O)c3c(c(O)c1C2=O)C[C@@](O)(C(=O)CO)C[C@@H]3O[C@H]1C[C@H](N)[C@H](O)[C@H](C)O1 [DOXORUBICIN] | – | – | 1 | 12.2 | 13.8 | – | – |
| O=C1/C(=C/c2cccc(F)c2)CN(S(=O)(=O)c2ccc(Br)cc2)C/C1=C\c1cccc(F)c1 | – | Non-Toxic | 7.7 | 16.5 | 15.8 | 11.7 | – |
| O=C1/C(=C/c2cccc(F)c2)CN(S(=O)(=O)c2ccc(Cl)cc2)C/C1=C\c1cccc(F)c1 | – | Non-Toxic | 13.1 | 10.8 | 15.7 | 7.8 | – |
| Cc1ccc(S(=O)(=O)N2C/C(=C\c3cccc(F)c3)C(=O)/C(=C/c3cccc(F)c3)C2)cc1 | – | Non-Toxic | 3.5 | 11.2 | 15.7 | 18.1 | – |
| Cc1ccc(S(=O)(=O)N2C/C(=C\c3ccccc3F)C(=O)/C(=C/c3ccccc3F)C2)cc1 | – | Non-Toxic | 14.2 | 7.9 | 16.7 | 4.1 | – |
| O=C1/C(=C/c2ccccc2F)CN(S(=O)(=O)c2ccc(Br)cc2)C/C1=C\c1ccccc1F | – | Non-Toxic | 13.7 | 14 | 16.2 | 5.2 | – |
| O=C1/C(=C/c2ccccc2F)CN(S(=O)(=O)c2ccccc2)C/C1=C\c1ccccc1F | – | Non-Toxic | 15.9 | 27.2 | 17.6 | 5.7 | – |
| N#Cc1ccc(S(=O)(=O)N2C/C(=C\c3ccccc3F)C(=O)/C(=C/c3ccccc3F)C2)cc1 | – | Non-Toxic | 16.5 | 13.6 | 11 | 14.6 | – |
| N#Cc1ccc(S(=O)(=O)N2C/C(=C\c3ccc(F)cc3)C(=O)/C(=C/c3ccc(F)cc3)C2)cc1 | – | Non-Toxic | 9.8 | 14.6 | 14.7 | 15 | – |
| O=C1/C(=C/c2ccccc2F)CN(S(=O)(=O)c2ccc(F)cc2)C/C1=C\c1ccccc1F | – | Non-Toxic | 8 | 14.5 | 17.5 | 7.7 | – |
| O=C1/C(=C/c2cccc(F)c2)CN(S(=O)(=O)c2ccc([N+](=O)[O-])cc2)C/C1=C\c1cccc(F)c1 | – | Non-Toxic | 8.1 | 14.5 | 10.7 | 15.3 | – |
